Measurements published in ChEMBL document CHEMBL1770123, “SPF32629A and SPF32629B: enantioselective synthesis, determination of absolute configuration, cytotoxicity and antibacterial evaluation” (Eur J Med Chem, 2011).
Values after ≈ are worked out from the molar mass of the structure shown. Active and inactive are the calls of the source. The rule behind the calls is not given here.

Legend:
[1] = tested on: Staphylococcus aureus; experiment: Antimicrobial activity against methicillin-resistant Staphylococcus aureus strain 4 TB5G at 1000 ug/disc after 24 hrs by disc diffusion method; type: functional
Outline: (§1)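 Disc diffusion on 2.4% Mueller-Hinton agar inoculated with the strain. Paper discs 6 mm across were loaded with test compound and placed on the agar. Plates were incubated at 37 °C for 24 h. Read-out was the diameter of the inhibition zone in mm.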

[2] = tested on: Salmonella typhimurium; experiment: Antimicrobial activity against Salmonella Typhimurium at 500 ug/disc after 24 hrs by disc diffusion method; type: functional, Salmonella enterica subsp. enterica serovar Typhimurium; conditions: Salmonella enterica, read-out: DIZ
[3] = tested on: Staphylococcus aureus; experiment: Antimicrobial activity against methicillin-resistant Staphylococcus aureus strain 2 TB4G at 500 ug/disc after 24 hrs by disc diffusion method; type: functional; outline: as §1
[4] = tested on: Staphylococcus aureus; experiment: Antimicrobial activity against Staphylococcus aureus at 500 ug/disc after 24 hrs by disc diffusion method; type: functional; outline: as §1
[5] = tested on: Listeria monocytogenes; experiment: Antimicrobial activity against Listeria monocytogenes at 1000 ug/disc after 24 hrs by disc diffusion method; type: functional
[6] = tested on: A549; experiment: Cytotoxicity against human A549 cells assessed as cell death at 2 ug after 48 hrs by MTT assay; type: functional
Outline: (§2)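 A549 cells were grown in DMEM with 2 mmol L-glutamine, 10% FBS, penicillin (50 IU/mL) and streptomycin, at 37 °C and 5% CO2. 1×10^4 cells/well were plated and treated 24 h later with compound diluted in medium for 48 h. Controls were DMSO-matched and untreated wells. MTT 0.4 mg/mL in PBS was added for 4 h in the dark, then DMSO for 4 h. A540 was read and reported as % live cells relative to untreated.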

[7] = tested on: A549; experiment: Cytotoxicity against human A549 cells assessed as cell death at 1 ug after 48 hrs by MTT assay; type: functional; outline: as §2
[8] = tested on: Staphylococcus aureus; experiment: Antimicrobial activity against methicillin-resistant Staphylococcus aureus strain 1 TB3G at 500 ug/disc after 24 hrs by disc diffusion method; type: functional; outline: as §1
[9] = tested on: Bacillus subtilis; experiment: Antimicrobial activity against Bacillus subtilis at 1000 ug/disc after 24 hrs by disc diffusion method; type: functional
[10] = tested on: Salmonella typhimurium; experiment: Antimicrobial activity against Salmonella Typhimurium at 1000 ug/disc after 24 hrs by disc diffusion method; type: functional, Salmonella enterica subsp. enterica serovar Typhimurium; conditions: Salmonella enterica, read-out: DIZ
[11] = tested on: A549; experiment: Cytotoxicity against human A549 cells after 48 hrs by MTT assay; type: functional, cell-based; conditions: A549, 48 h
Outline: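 A549 cells were kept in DMEM with 2 mM L-glutamine, 10% FBS, penicillin 50 IU/mL and streptomycin at 37 °C under 5% CO2. 1×10^4 cells per well were treated 24 h after seeding with compounds diluted in medium for 48 h. MTT (0.4 mg/mL in PBS) was added for 4 h in the dark, formazan was dissolved in DMSO for 4 h and absorbance read at 540 nm. Viability was expressed as % of untreated cells, and IC50 was derived.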

[12] = tested on: Staphylococcus epidermidis; experiment: Antimicrobial activity against Staphylococcus epidermidis at 500 ug/disc after 24 hrs by disc diffusion method; type: functional
[13] = tested on: Staphylococcus aureus; experiment: Antimicrobial activity against methicillin-resistant Staphylococcus aureus strain 1 TB3G at 1000 ug/disc after 24 hrs by disc diffusion method; type: functional; outline: as §1
[14] = tested on: A549; experiment: Cytotoxicity against human A549 cells assessed as cell death at 25 ug after 48 hrs by MTT assay; type: functional; outline: as §2
[15] = tested on: Staphylococcus aureus; experiment: Antimicrobial activity against Staphylococcus aureus at 1000 ug/disc after 24 hrs by disc diffusion method; type: functional
[16] = tested on: Staphylococcus aureus; experiment: Antimicrobial activity against methicillin-resistant Staphylococcus aureus strain 4 TB5G at 500 ug/disc after 24 hrs by disc diffusion method; type: functional; outline: as §1
[17] = tested on: Klebsiella pneumoniae; experiment: Antimicrobial activity against Klebsiella pneumoniae at 500 ug/disc after 24 hrs by disc diffusion method; type: functional
[18] = tested on: A549; experiment: Cytotoxicity against human A549 cells assessed as cell death at 5 ug after 48 hrs by MTT assay; type: functional; outline: as §2
[19] = tested on: Escherichia coli; experiment: Antimicrobial activity against Escherichia coli at 1000 ug/disc after 24 hrs by disc diffusion method; type: functional
[20] = tested on: Staphylococcus epidermidis; experiment: Antimicrobial activity against Staphylococcus epidermidis at 1000 ug/disc after 24 hrs by disc diffusion method; type: functional; conditions: read-out: DIZ
[21] = tested on: Staphylococcus aureus; experiment: Antimicrobial activity against methicillin-resistant Staphylococcus aureus strain 2 TB4G at 1000 ug/disc after 24 hrs by disc diffusion method; type: functional; outline: as §1
[22] = biological target: T1, Chymase (Homo sapiens, UniProt P23946); experiment: Inhibition of human chymase
T1 sequence (P23946 whole entry): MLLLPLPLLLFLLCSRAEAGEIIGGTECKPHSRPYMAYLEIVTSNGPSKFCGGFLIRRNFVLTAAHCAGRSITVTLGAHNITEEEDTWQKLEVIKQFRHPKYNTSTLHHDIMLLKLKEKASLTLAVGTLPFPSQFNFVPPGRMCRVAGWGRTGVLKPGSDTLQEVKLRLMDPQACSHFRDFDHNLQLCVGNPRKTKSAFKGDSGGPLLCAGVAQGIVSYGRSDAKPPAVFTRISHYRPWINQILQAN

[23] = tested on: Klebsiella pneumoniae; experiment: Antimicrobial activity against Klebsiella pneumoniae at 1000 ug/disc after 24 hrs by disc diffusion method; type: functional
[24] = tested on: Listeria monocytogenes; experiment: Antimicrobial activity against Listeria monocytogenes at 500 ug/disc after 24 hrs by disc diffusion method; type: functional
[25] = Inhibition of human elastase
[26] = tested on: Escherichia coli; experiment: Antimicrobial activity against Escherichia coli at 500 ug/disc after 24 hrs by disc diffusion method; type: functional
[27] = tested on: Bacillus subtilis; experiment: Antimicrobial activity against Bacillus subtilis at 500 ug/disc after 24 hrs by disc diffusion method; type: functional
[28] = tested on: A549; experiment: Cytotoxicity against human A549 cells assessed as cell death at 10 ug after 48 hrs by MTT assay; type: functional; outline: as §2
[29] = tested on: Staphylococcus epidermidis; experiment: Antimicrobial activity against Staphylococcus epidermidis after 24 hrs by microdilution method; type: functional
Outline: (§3)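 Growth was judged by turbidity, and the MIC was taken as the minimum concentration giving the lowest growth. Amikacin served as reference.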

[30] = tested on: Staphylococcus aureus; experiment: Antimicrobial activity against methicillin-resistant Staphylococcus aureus strain 1 TB3G after 24 hrs by microdilution method; type: functional
Outline: (§4)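 Growth was judged by turbidity. The MIC was taken as the lowest concentration giving the lowest growth.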

[31] = tested on: Listeria monocytogenes; experiment: Antimicrobial activity against Listeria monocytogenes after 24 hrs by microdilution method; type: functional; outline: as §3
[32] = tested on: Klebsiella pneumoniae; experiment: Antimicrobial activity against Klebsiella pneumoniae after 24 hrs by microdilution method; type: functional; outline: as §3
[33] = tested on: Salmonella typhimurium; experiment: Antimicrobial activity against Salmonella Typhimurium after 24 hrs by microdilution method; type: functional, Salmonella enterica subsp. enterica serovar Typhimurium; conditions: Salmonella enterica; outline: as §3
[34] = tested on: Staphylococcus aureus; experiment: Antimicrobial activity against Staphylococcus aureus after 24 hrs by microdilution method; type: functional; outline: as §3
[35] = tested on: Escherichia coli; experiment: Antimicrobial activity against Escherichia coli after 24 hrs by microdilution method; type: functional; outline: as §3
[36] = tested on: Staphylococcus aureus; experiment: Antimicrobial activity against methicillin-resistant Staphylococcus aureus strain 2 TB4G after 24 hrs by microdilution method; type: functional; outline: as §4
[37] = tested on: Staphylococcus aureus; experiment: Antimicrobial activity against methicillin-resistant Staphylococcus aureus strain 4 TB5G after 24 hrs by microdilution method; type: functional; outline: as §4
[38] = tested on: Bacillus subtilis; experiment: Antimicrobial activity against Bacillus subtilis after 24 hrs by microdilution method; type: functional; outline: as §3

In the case of CC(C)CC(=O)OC(c1ccccc1)c1cc(O)cc(=O)[nH]1 (racemic), the “diameter of the inhibition zone (DIZ)” value [1] is reported as “inactive”, the zone of inhibition at 500 µg/disc [2] is reported as 7 mm and the “diameter of the inhibition zone (DIZ)” value [3] is reported as “inactive”. The “diameter of the inhibition zone (DIZ)” value [4] was “inactive”, the “diameter of the inhibition zone (DIZ)” value [5] was “inactive” and the Activity [6] was 25.54%. For the same compound, the Activity [7] was 8.22%, the “diameter of the inhibition zone (DIZ)” value [8] was “inactive” and the “diameter of the inhibition zone (DIZ)” value [9] was “inactive”. For the same compound, the zone of inhibition at 1000 µg/disc [10] was 13 mm, the IC50 [11] was 28 µM and the “diameter of the inhibition zone (DIZ)” value [12] was “inactive”. The “diameter of the inhibition zone (DIZ)” value [13] was “inactive”, the Activity [14] was 74.02% and the “diameter of the inhibition zone (DIZ)” value [15] was “inactive”. For the same compound, the “diameter of the inhibition zone (DIZ)” value [16] was “inactive”, the “diameter of the inhibition zone (DIZ)” value [17] was “inactive” and the Activity [18] was 37.22%. The “diameter of the inhibition zone (DIZ)” value [19] was “inactive”, the zone of inhibition at 1000 µg/disc [20] was 9 mm and the “diameter of the inhibition zone (DIZ)” value [21] was “inactive”. For the same compound, the IC50 [22] was 0.83 µM, the “diameter of the inhibition zone (DIZ)” value [23] was “inactive” and the “diameter of the inhibition zone (DIZ)” value [24] was “inactive”. The IC50 [25] was 4.9 µg/mL (≈ 16.3 µM), the “diameter of the inhibition zone (DIZ)” value [26] was “inactive” and the “diameter of the inhibition zone (DIZ)” value [27] was “inactive”. It also gave an Activity [28] of 50.21%.
Work on CC(C)CC(=O)O[C@@H](c1ccccc1)c1cc(O)c(C(=O)O)c(=O)[nH]1 yielded a zone of inhibition at 1000 µg/disc ([1]; read-out: DIZ) of 10 mm, an MIC [29] of 100 µg/mL (≈ 290 µM) and an MIC [30] of over 100 µg/mL. The zone of inhibition at 500 µg/disc [2] was 11 mm, the MIC [31] was over 100 µg/mL and the zone of inhibition at 500 µg/disc ([3]; read-out: DIZ) was 7 mm. It also gave a zone of inhibition at 500 µg/disc ([4]; read-out: DIZ) of 7 mm, a zone of inhibition at 1000 µg/disc ([5]; read-out: DIZ) of 18 mm and an Activity [6] of 25.23%. For the same compound, the Activity [7] was 9.53%, the zone of inhibition at 500 µg/disc ([8]; read-out: DIZ) was 5 mm and the MIC [32] was 100 µg/mL (≈ 290 µM). It also gave a zone of inhibition at 1000 µg/disc ([9]; read-out: DIZ) of 12 mm, an MIC [33] of over 100 µg/mL and a zone of inhibition at 1000 µg/disc [10] of 19 mm. For the same compound, the IC50 [11] was 9 µM, the zone of inhibition at 500 µg/disc ([12]; read-out: DIZ) was 11 mm and the zone of inhibition at 1000 µg/disc ([13]; read-out: DIZ) was 10 mm. The Activity [14] was 82.46%, the MIC [34] was over 100 µg/mL and the zone of inhibition at 1000 µg/disc ([15]; read-out: DIZ) was 16 mm. The zone of inhibition at 500 µg/disc ([16]; read-out: DIZ) was 6 mm, the zone of inhibition at 500 µg/disc ([17]; read-out: DIZ) was 13 mm and the Activity [18] was 47.69%. It also gave a zone of inhibition at 1000 µg/disc ([19]; read-out: DIZ) of 18 mm, a zone of inhibition at 1000 µg/disc [20] of 18 mm and an MIC [35] of 25 µg/mL (≈ 72.4 µM). The zone of inhibition at 1000 µg/disc ([21]; read-out: DIZ) was 12 mm, the MIC [36] was over 100 µg/mL and the MIC [37] was over 100 µg/mL. The zone of inhibition at 1000 µg/disc ([23]; read-out: DIZ) was 20 mm, the zone of inhibition at 500 µg/disc ([24]; read-out: DIZ) was 10 mm and the MIC [38] was 50 µg/mL (≈ 145 µM). For the same compound, the zone of inhibition at 500 µg/disc ([26]; read-out: DIZ) was 9 mm, the zone of inhibition at 500 µg/disc ([27]; read-out: DIZ) was 5 mm and the Activity [28] was 77.23%.
